Test results reported in ChEMBL document CHEMBL1136139, “The design, synthesis and evaluation of novel HIV-1 protease inhibitors with high potency against PI-resistant viral strains” (Bioorg Med Chem Lett, 2003).

Key:
[1] = target: Human immunodeficiency virus type 1 protease (Human immunodeficiency virus 1, UniProt Q72874); experiment: Inhibitory activity against HIV-1 Protease
MT4 [2] = experiment: Ability to inhibit spread of viral infection in MT-4 human T-lymphoidcell infected by wild-type HIV-1(strain NL4-3); assay type: functional; conditions: read-out: CIC95
How it was run: (§1)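 MT4 human T-lymphoid cells infected with HIV-1, either wild-type NL4-3 or engineered PI-resistant constructs (4X, K-60C, V-18C, Q-60C) carrying varied patterns of multiple PI resistance mutations; spread of infection in culture followed. Value is CIC95, the compound concentration inhibiting at least 95% of infectious viral spread relative to untreated virus control culture.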

MT4 [3] = experiment: Ability to inhibit spread of viral infection in MT-4 human T-lymphoidcell infected by PI-resistant HIV-1 (strain Q-60C); assay type: functional; conditions: read-out: CIC95; how it was run: as §1
MT4 [4] = experiment: Ability to inhibit spread of viral infection in MT-4 human T-lymphoidcell infected by PI-resistant HIV-1 (strain V-18C); assay type: functional; conditions: read-out: CIC95; how it was run: as §1
MT4 [5] = experiment: Ability to inhibit spread of viral infection in MT-4 human T-lymphoidcell infected by PI-resistant HIV-1 (strain 4X Virus); assay type: functional; conditions: read-out: CIC95; how it was run: as §1
MT4 [6] = experiment: Ability to inhibit spread of viral infection in MT-4 human T-lymphoidcell infected by PI-resistant HIV-1 (strain K-60C); assay type: functional; conditions: read-out: CIC95; how it was run: as §1
[7] = Plasma clearance after peroral administration at 10 mpk in dog; assay type: ADME, organism-based, Canis lupus familiaris; conditions: po, 10 mg/kg, read-out: Clp
How it was run: (§2)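 Dogs dosed both intravenously (2 mg/kg) and orally (10 mg/kg). Cmax, half-life, plasma clearance (mL/min/kg) and oral bioavailability (%) were derived from plasma drug levels. The study was IACUC-approved.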

[8] = Oral bioavailability in dog (dose 10 mg/kg); assay type: ADME, organism-based, Canis lupus familiaris; conditions: in vivo; how it was run: as §2
Cytochrome P450 2D6 = Cytochrome P450 2D6 (Homo sapiens, UniProt P10635); experiment: Inhibition of human liver microsome Cytochrome P450 2D6; assay type: ADME, microsomes
Chain of Cytochrome P450 2D6 (P10635 whole entry): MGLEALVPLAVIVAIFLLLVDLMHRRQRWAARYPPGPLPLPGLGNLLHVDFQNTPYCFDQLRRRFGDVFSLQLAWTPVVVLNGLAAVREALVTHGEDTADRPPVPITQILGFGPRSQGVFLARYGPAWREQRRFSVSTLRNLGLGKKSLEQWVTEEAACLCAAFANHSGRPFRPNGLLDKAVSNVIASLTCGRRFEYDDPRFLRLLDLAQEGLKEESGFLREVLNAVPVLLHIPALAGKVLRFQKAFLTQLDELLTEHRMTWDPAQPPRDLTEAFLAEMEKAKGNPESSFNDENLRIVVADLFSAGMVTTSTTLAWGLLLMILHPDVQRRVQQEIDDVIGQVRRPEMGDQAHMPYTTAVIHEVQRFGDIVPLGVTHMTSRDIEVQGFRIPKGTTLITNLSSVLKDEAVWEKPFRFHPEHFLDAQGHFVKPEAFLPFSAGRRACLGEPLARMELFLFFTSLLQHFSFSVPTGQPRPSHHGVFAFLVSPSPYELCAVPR

Cytochrome P450 3A4 = Cytochrome P450 3A4 (Homo sapiens, UniProt P08684); experiment: Inhibition of human liver microsome Cytochrome P450 3A4
Chain of Cytochrome P450 3A4 (P08684 whole entry): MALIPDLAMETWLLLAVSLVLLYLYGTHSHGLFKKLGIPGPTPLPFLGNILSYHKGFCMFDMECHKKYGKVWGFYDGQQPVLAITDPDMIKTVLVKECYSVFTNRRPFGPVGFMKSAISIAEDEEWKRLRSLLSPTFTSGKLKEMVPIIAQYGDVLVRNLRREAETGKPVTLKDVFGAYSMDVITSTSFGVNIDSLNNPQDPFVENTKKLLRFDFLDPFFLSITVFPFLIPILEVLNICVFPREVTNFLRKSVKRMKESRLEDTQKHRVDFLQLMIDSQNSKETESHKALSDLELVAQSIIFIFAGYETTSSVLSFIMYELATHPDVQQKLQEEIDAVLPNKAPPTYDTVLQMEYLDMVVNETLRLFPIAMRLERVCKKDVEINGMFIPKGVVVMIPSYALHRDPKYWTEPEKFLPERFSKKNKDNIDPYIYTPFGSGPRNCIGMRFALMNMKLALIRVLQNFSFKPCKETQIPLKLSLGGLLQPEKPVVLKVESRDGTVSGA

[9] = In vitro intrinsic clearance in human liver microsome; assay type: ADME; conditions: liver microsomes
How it was run: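 The compound was incubated with liver microsomes from rat, dog, rhesus and human. Metabolic stability was expressed as intrinsic clearance scaled to mL/min/kg.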

[10] = Half life period was determine after peroral administration at 10 mpk in dog; assay type: ADME, organism-based, Canis lupus familiaris; conditions: in vivo, po, 10 mg/kg; how it was run: as §2
[11] = Cmax was determine after peroral administration at 10 mpk in dog; assay type: ADME, organism-based, Canis lupus familiaris; parameters: dose 10 mpk, route oral; conditions: in vivo, po, 10 mg/kg; how it was run: as §2
Cytochrome P450 2C9 = Cytochrome P450 2C9 (Homo sapiens, UniProt P11712); experiment: Inhibition of human liver microsome Cytochrome P450 2C9; assay type: ADME, microsomes
Chain of Cytochrome P450 2C9 (P11712 whole entry): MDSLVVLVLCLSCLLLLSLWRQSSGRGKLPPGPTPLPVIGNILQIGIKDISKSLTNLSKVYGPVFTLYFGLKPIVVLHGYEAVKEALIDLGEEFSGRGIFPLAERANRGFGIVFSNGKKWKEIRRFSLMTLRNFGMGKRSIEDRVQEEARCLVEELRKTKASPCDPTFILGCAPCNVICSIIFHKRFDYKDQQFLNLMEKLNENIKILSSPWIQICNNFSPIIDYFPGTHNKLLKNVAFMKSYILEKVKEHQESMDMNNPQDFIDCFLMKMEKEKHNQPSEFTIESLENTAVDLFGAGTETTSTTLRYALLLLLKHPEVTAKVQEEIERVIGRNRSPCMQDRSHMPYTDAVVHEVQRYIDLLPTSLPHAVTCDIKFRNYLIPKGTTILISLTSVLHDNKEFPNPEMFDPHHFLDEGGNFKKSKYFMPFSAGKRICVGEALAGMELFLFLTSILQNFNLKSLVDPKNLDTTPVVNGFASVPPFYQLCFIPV

Compound	IC50 [1] [nM]	IC95 (MT4 [2]) [nM]	IC95 (MT4 [3]) [nM]	IC95 (MT4 [4]) [nM]	IC95 (MT4 [5]) [nM]	IC95 (MT4 [6]) [nM]	CL/F [7] [mL/min/kg]	bioavailability [8] [%]	IC50 (Cytochrome P450 2D6) [nM]	IC50 (Cytochrome P450 3A4) [nM]	CLint scaled [9] [mL/min/kg]	half-life [10] [h]	Cmax [11] [nM]	IC50 (Cytochrome P450 2C9) [nM]
O=C(N[C@H]1c2ccccc2OC[C@H]1O)[C@H](Cc1ccccc1)C[C@H](O)CN1CCN(Cc2ncc(-c3ccccn3)o2)C[C@H]1C(=O)NCC(F)(F)F	0.13	23	125	125	31									
O=C(N[C@H]1c2ccccc2OC[C@H]1O)[C@H](Cc1ccccc1)C[C@H](O)CN1CCN(Cc2ncc(-c3cccnc3)o2)C[C@H]1C(=O)NCC(F)(F)F	0.14	27	125	250	62	125								
CC(C)(c1ncc(-c2cnccc2Cl)o1)N1CCN(C[C@@H](O)C[C@@H](Cc2ccccc2)C(=O)N[C@H]2c3ccccc3OC[C@H]2O)[C@H](C(=O)NCC(F)(F)F)C1	0.02	≤ 8		31		16	19	8	4170	40	35	1.53	1000	21000
CC(C)(c1ncc(-c2cccnc2)o1)N1CCN(C[C@@H](O)C[C@@H](Cc2ccccc2)C(=O)N[C@H]2c3ccccc3OC[C@H]2O)[C@H](C(=O)NCC(F)(F)F)C1	0.04	≤ 8	31	125		31	21	10	10500	110	27	1.57	3800	33000
